The nature of series [1]: Clearance in rat at 1 mg/kg, iv by LC-MS/MS analysis. It counts as ADME, organism-based. The settings on record: in vivo.
Series [2] in a line: Volume of distribution at steady state in rat at 1 mg/kg, iv by LC-MS/MS analysis. In kind it is ADME, organism-based. Particulars: in vivo, read-out: Vdss; call rule not given here.
The nature of series [3]: Half life in rat at 1 mg/kg, iv by LC-MS/MS analysis. In kind it is ADME, organism-based. The settings on record: in vivo.
A short description of series [4]: AUC in rat at 5 mg/kg, po by LC-MS/MS analysis. In kind it is ADME, organism-based. The settings on record: in vivo.
The nature of series [5]: Oral bioavailability in rat at 5 mg/kg by LC-MS/MS analysis. It counts as ADME, organism-based. Particulars: in vivo.
Series [6] can be described thus: Half life in human hepatocytes at 0.5 uM by LC-MS/MS analysis. It counts as ADME, cell-based, Hepatocyte. The method in brief: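 Cryopreserved human hepatocytes were incubated with compound for up to 2 h, and metabolic turnover was followed to estimate half-life.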
The target in another series is Cytochrome P450 2C9 (Homo sapiens, UniProt P11712). The experiment in a line: Inhibition of CYP2C9 in human liver microsomes using diclofenac as substrate preincubated for 10 mins followed by NADPH addition and measured by LC-MS/MS analysis. In kind it is ADME. A general note: Liver microsomes are vesicles of endoplasmic reticulum, rich in cytochrome P450 enzymes.
Chain of Cytochrome P450 2C9 (P11712 whole entry): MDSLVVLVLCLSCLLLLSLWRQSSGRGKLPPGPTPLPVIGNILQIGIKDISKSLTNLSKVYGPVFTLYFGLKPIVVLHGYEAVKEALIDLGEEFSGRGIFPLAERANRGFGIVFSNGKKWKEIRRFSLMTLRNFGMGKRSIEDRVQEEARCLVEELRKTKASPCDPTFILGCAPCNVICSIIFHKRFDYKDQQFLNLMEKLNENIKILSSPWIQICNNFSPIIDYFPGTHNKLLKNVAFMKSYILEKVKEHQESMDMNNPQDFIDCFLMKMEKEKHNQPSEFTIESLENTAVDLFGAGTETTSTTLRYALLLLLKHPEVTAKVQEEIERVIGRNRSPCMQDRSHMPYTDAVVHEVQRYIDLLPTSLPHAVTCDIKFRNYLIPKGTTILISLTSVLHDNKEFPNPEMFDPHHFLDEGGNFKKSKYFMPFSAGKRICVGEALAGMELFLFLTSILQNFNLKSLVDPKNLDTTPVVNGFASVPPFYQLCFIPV

In another series the target is Cytochrome P450 2C19 (Homo sapiens, UniProt P33261). The series can be described thus: Inhibition of CYP2C19 in human liver microsomes using mephenytoin as substrate preincubated for 10 mins followed by NADPH addition and measured by LC-MS/MS analysis. It counts as ADME.
Chain of Cytochrome P450 2C19 (P33261 whole entry): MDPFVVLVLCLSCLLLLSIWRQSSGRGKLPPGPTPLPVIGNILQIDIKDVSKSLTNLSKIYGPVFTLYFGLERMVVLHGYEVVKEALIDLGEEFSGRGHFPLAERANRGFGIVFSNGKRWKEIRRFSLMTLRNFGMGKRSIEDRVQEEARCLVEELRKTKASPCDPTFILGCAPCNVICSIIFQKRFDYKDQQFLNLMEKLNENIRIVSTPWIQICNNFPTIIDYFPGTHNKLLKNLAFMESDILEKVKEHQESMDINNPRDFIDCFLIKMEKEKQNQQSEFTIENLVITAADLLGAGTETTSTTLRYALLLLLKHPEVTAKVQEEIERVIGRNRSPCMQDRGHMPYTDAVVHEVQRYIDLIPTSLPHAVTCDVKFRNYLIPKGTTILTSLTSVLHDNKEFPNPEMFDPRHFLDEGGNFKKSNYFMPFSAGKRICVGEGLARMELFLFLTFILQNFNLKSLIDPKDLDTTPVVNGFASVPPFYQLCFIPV
The target in series [7] is T1, Cytochrome P450 3A4 (Homo sapiens, UniProt P08684). The series can be described thus: Inhibition of CYP3A4 in human liver microsomes using atorvastatin as substrate preincubated for 7 mins followed by NADPH addition and measured by LC-MS/MS analysis. In kind it is ADME.
T1 sequence (P08684 whole entry): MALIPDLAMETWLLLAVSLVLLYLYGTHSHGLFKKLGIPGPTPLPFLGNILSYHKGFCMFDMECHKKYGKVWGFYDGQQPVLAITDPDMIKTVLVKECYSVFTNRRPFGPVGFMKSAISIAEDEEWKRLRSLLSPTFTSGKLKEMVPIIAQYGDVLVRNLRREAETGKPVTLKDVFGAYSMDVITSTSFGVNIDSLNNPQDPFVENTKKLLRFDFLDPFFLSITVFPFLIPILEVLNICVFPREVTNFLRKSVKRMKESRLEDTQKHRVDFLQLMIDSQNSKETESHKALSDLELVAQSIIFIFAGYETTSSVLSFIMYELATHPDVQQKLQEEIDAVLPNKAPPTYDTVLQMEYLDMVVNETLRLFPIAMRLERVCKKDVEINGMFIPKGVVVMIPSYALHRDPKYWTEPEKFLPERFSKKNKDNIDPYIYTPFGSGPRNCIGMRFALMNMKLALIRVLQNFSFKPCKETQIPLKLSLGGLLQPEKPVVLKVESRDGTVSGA
The target in series [8] is T1, Cytochrome P450 3A4. The experiment in a line: Inhibition of CYP3A4 in human liver microsomes using midazolam as substrate preincubated for 7 mins followed by NADPH addition and measured by LC-MS/MS analysis. In kind it is ADME.
The target in series [9] is T1, Cytochrome P450 3A4. The series can be described thus: Inhibition of CYP3A4 in human liver microsomes using nifedipine as substrate preincubated for 7 mins followed by NADPH addition and measured by LC-MS/MS analysis. It counts as ADME.
Series [10] is described as follows: Blood clearance in rat at 1 mg/kg, iv by LC-MS/MS analysis. It counts as ADME, organism-based. The settings on record: whole blood. The method in brief: (§1)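 Rat and dog received a single i.v. dose of 1 mg/kg in DMSO/20% hydroxypropyl-β-cyclodextrin (10/90), pH adjusted. Clearance was taken from blood or plasma concentration–time profiles.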
Series [11] is described as follows: Blood clearance in Beagle dog at 1 mg/kg, iv by LC-MS/MS analysis. It counts as ADME, organism-based, Canis lupus familiaris. Particulars: whole blood. The method in brief:
as §1

Series [12] in a line: Plasma clearance in cynomolgus monkey at 1 mg/kg, iv by LC-MS/MS analysis. It counts as ADME, organism-based, Macaca fascicularis.
Series [13] is described as follows: Plasma clearance in CD1 mouse at 1 mg/kg, iv by LC-MS/MS analysis relative to hepatic blood flow. In kind it is ADME, organism-based. Particulars: in vivo. The essentials:
(§2)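 Clearance expressed as a percentage of liver blood flow: compound blood or plasma clearance after i.v. dosing divided by the hepatic blood flow of that species.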

Series [14] can be described thus: Blood clearance in rat at 1 mg/kg, iv by LC-MS/MS analysis relative to hepatic blood flow. In kind it is ADME, organism-based. The settings on record: in vivo. The essentials:
as §2

Series [15] is described as follows: Blood clearance in Beagle dog at 1 mg/kg, iv by LC-MS/MS analysis relative to hepatic blood flow. In kind it is ADME, organism-based, Canis lupus familiaris. The settings on record: in vivo. The essentials:
as §2

Series [16] in a line: Plasma clearance in cynomolgus monkey at 1 mg/kg, iv by LC-MS/MS analysis relative to hepatic blood flow. Particulars: in vivo. It counts as ADME, organism-based, Macaca fascicularis. The essentials:
as §2

The next series relates to Hepatitis C virus. The experiment in a line: Antiviral activity against HCV genotype1 infected in human assessed as reduction in plasma viral RNA level at 420 mg, po administered as single dose. In kind it is functional, Hepacivirus hominis, genotype 1.
A short description of series [17]: Half life in human assessed as 5-cyclopropyl-2-(4-fluorophenyl)-N-methyl-6-(methylsulfonamido)benzofuran-3-carboxamide level. In kind it is ADME.
The target of another series is T2, Cytochrome P450 1A2 (Homo sapiens, UniProt P05177).
T2 sequence (P05177 whole entry): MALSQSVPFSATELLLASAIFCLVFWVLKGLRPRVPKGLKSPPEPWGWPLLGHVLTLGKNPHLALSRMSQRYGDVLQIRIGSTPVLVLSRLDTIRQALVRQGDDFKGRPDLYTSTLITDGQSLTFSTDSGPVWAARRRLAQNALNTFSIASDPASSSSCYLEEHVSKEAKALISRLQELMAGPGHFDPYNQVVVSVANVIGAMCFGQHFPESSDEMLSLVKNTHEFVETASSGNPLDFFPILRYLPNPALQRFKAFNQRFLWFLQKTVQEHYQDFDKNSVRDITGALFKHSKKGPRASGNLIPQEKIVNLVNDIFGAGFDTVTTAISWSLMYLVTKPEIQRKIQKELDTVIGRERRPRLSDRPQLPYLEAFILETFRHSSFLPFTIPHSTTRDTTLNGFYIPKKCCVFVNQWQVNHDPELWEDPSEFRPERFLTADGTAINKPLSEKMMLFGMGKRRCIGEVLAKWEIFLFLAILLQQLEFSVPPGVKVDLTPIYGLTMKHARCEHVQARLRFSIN
The experiment in a line: Inhibition of CYP1A2 in human liver microsomes at 0.033 to 33 uM using phenacetin as substrate preincubated for 10 mins followed by NADPH addition and measured by LC-MS/MS analysis. It counts as ADME.

Another series deals with Cytochrome P450 2D6 (Homo sapiens, UniProt P10635). The series can be described thus: Inhibition of CYP2D6 in human liver microsomes at 0.033 to 33 uM using bufuralol as substrate preincubated for 10 mins followed by NADPH addition and measured by LC-MS/MS analysis. In kind it is ADME.
Chain of Cytochrome P450 2D6 (P10635 whole entry): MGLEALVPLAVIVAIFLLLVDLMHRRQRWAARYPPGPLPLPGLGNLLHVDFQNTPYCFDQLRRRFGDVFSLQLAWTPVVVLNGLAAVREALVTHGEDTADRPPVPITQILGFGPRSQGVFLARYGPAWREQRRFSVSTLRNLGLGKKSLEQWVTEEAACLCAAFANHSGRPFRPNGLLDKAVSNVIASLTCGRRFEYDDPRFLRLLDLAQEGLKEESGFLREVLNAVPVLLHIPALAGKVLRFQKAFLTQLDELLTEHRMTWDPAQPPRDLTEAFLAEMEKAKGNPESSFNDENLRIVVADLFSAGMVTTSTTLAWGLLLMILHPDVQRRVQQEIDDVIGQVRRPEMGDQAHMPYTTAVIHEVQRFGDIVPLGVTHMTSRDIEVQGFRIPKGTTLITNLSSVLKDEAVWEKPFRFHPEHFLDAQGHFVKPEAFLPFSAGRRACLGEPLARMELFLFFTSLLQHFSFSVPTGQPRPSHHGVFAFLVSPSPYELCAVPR
The target of series [18] is Voltage-gated inwardly rectifying potassium channel KCNH2 (Homo sapiens, UniProt Q12809). The series can be described thus: Inhibition of human ERG by patch clamp electrophysiology method. The method in brief:
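hERG activity was measured by patch-clamp electrophysiology as the reduction in channel current caused by the compound, giving an IC50.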
(In general: In patch-clamp work, channel activity is measured electrically.)

A short description of series [19]: Blood clearance in CD1 mouse at 1 mg/kg, iv by LC-MS/MS analysis. The settings on record: whole blood. In kind it is ADME, organism-based.
Series [20] can be described thus: Blood clearance in CD1 mouse at 1 mg/kg, iv by LC-MS/MS analysis relative to hepatic blood flow. In kind it is ADME, organism-based. Particulars: in vivo. The method in brief: as §2
Series [21] in a line: Blood clearance in cynomolgus monkey at 1 mg/kg, iv by LC-MS/MS analysis relative to hepatic blood flow. It counts as ADME, organism-based, Macaca fascicularis. Particulars: in vivo. The method in brief: as §2
Series [22] in a line: Half life in rat hepatocytes at 0.5 uM by LC-MS/MS analysis. In kind it is ADME, cell-based, Hepatocyte.

The values that follow come from ChEMBL document CHEMBL4390640, “Design of N-Benzoxaborole Benzofuran GSK8175-Optimization of Human Pharmacokinetics Inspired by Metabolites of a Failed Clinical HCV Inhibitor” (J Med Chem, 2019).

Chain of Voltage-gated inwardly rectifying potassium channel KCNH2 (Q12809 whole entry): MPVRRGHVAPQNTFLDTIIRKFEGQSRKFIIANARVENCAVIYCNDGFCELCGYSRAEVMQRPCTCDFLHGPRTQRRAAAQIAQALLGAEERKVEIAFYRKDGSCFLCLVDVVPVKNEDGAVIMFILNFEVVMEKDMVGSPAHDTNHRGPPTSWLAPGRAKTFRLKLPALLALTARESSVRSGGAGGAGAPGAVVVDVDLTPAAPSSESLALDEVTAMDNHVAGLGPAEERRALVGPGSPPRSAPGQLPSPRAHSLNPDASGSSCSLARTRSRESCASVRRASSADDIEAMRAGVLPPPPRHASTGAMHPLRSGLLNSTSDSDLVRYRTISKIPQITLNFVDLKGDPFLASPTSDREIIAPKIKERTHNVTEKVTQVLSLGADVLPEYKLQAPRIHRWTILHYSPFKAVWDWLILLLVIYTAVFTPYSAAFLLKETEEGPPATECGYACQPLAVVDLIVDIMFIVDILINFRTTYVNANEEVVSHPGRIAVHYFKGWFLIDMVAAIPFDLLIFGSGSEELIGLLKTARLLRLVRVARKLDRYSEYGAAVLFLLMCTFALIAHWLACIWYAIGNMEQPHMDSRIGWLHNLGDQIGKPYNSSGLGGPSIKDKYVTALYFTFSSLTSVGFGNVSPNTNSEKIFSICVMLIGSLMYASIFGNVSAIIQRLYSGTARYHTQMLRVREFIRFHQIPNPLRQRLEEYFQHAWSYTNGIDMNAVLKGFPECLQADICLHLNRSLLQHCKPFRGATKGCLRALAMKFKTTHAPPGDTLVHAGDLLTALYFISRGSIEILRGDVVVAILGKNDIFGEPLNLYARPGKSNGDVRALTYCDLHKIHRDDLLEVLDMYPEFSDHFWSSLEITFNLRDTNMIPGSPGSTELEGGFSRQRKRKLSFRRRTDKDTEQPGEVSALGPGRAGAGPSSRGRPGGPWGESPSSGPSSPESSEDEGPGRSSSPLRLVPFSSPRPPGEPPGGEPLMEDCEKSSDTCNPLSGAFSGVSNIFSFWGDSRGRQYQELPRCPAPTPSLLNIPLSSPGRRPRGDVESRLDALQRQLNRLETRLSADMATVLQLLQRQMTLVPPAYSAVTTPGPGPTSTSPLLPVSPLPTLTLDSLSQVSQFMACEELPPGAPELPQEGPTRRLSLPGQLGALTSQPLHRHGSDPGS

A word on the clearance: it is a measure of how efficiently the substance is removed, as volume per time. As usually defined, the half-life is the time in which the quantity being followed falls by half. For orientation: AUC means concentration integrated over time. By bioavailability is commonly meant dose-corrected exposure relative to a reference, in per cent. For orientation: IC50 means the point on the concentration scale where inhibition reaches its midpoint. As for `CNC(=O)c1c(-c2ccc(F)cc2)oc2cc(N(Cc3ccc(B(O)O)c(F)c3)S(C)(=O)=O)c(C3CC3)cc12`, the clearance in [1] worked out at 29 mL/min/kg; in series [10], 29 mL/min/kg; in series [11] it was 11 mL/min/kg; in series [12] it was 48 mL/min/kg. The Vd in series [2] came out at 1.4 L/kg. Further, the half-life in series [3] was 1 h. The same compound had an AUC in series [4] of 700 ng·h/mL. In addition, the bioavailability in series [5] is 23%. In series [6], the half-life at 0.5 µM is 1 h. For the same compound, the half-inhibitory concentration (IC50) against Cytochrome P450 2C9 was 4.9 µM; on Cytochrome P450 2C19 it was 18 µM; against Cytochrome P450 3A4 [7], 7.1 µM; against Cytochrome P450 3A4 [8] it was greater than 33 µM; against Cytochrome P450 3A4 [9] it was 28 µM. Moreover, the CL was determined as 1.1% in series [13], 37% in series [14], 19% in series [15] and 100% in series [16]. Also, the Activity with Hepatitis C virus is reported as 1.33 log10IU/ml. Moreover, in [17], the t1/2 worked out at 45 h.

As for `CNC(=O)c1c(-c2ccc(F)cc2)oc2cc(-n3nccc3-c3ccc(B(O)O)c(F)c3)c(C3CC3)cc12`, in series [1], the clearance is 5.4 mL/min/kg. In addition, in series [2], the Vd is 1.3 L/kg. In [3], this compound showed a half-life of 3.4 h. Moreover, the AUC in series [4] amounted to 10000 ng·h/mL. The bioavailability in series [5] worked out at 64%. Further, the IC50 against Cytochrome P450 2C9 was 1.5 µM; against Cytochrome P450 2C19, 23 µM; on Cytochrome P450 3A4 [7] it was 2 µM; on Cytochrome P450 3A4 [8], greater than 33 µM; on Cytochrome P450 3A4 [9], greater than 33 µM.

As to `CNC(=O)c1c(-c2ccc(F)cc2)oc2cc(-n3ncnc3-c3ccc(B(O)O)c(F)c3)c(C3CC3)cc12`, the clearance in series [1] was determined as 4.5 mL/min/kg. Also, the Vd in [2] stood at 0.9 L/kg. This compound also showed a half-life in series [3] of 2.6 h. This compound also had an AUC in [4] of 7600 ng·h/mL. In series [5], this compound came in with a bioavailability of 40%. The concentration for half-maximal inhibition (IC50) at Cytochrome P450 2C9 was 2.7 µM; on Cytochrome P450 2C19, 1.2 µM; at Cytochrome P450 3A4 [7] it was 8.9 µM; at Cytochrome P450 3A4 [8], greater than 33 µM; against Cytochrome P450 3A4 [9] it was greater than 33 µM.

Consider `CNC(=O)c1c(-c2ccc(F)cc2)oc2cc(N(c3cc(Cl)c4c(c3)COB4O)S(C)(=O)=O)c(C3CC3)cc12`, for which the Vd in series [2] worked out at 0.9 L/kg. In series [3], this compound showed a half-life of 2.8 h. In [4], this compound displayed an AUC of 5400 ng·h/mL. For the same compound, the IC50 against Cytochrome P450 2C9 is 22 µM; against Cytochrome P450 2C19 it was greater than 33 µM; on Cytochrome P450 3A4 [7] it was greater than 33 µM; on Cytochrome P450 3A4 [8], greater than 33 µM; on Cytochrome P450 3A4 [9], greater than 33 µM; in series [18] it was 16 µM. The “inhibition (INH)” value on Cytochrome P450 1A2 and against Cytochrome P450 2D6 was “Active” each time. The clearance in [19] came out at 0.7 mL/min/kg. Further, the CL in [20] is 0.6%; in series [14], 8.9%; in series [15], 2.1%; in series [21] it was 13%.

In turn, `CNC(=O)c1c(-c2ccc(F)cc2)oc2cc(N(c3ccc(B(O)O)c(Cl)c3)S(C)(=O)=O)c(C3CC3)cc12` came in with a clearance in series [1] of 5.1 mL/min/kg. For the same compound, in [2], the Vd is 1.1 L/kg. The same compound gave a half-life in series [3] of 3.7 h. This compound also had an AUC in series [4] of 4800 ng·h/mL. For the same compound, the bioavailability in series [5] amounted to 27%. Further, the IC50 was 2.6 µM at Cytochrome P450 2C9; 7.4 µM against Cytochrome P450 2C19; 4.2 µM against Cytochrome P450 3A4 [7]; greater than 33 µM on Cytochrome P450 3A4 [8]; 8.1 µM on Cytochrome P450 3A4 [9]; 1.6 µM in series [18].

Regarding `CNC(=O)c1c(-c2ccc(F)cc2)oc2cc(N3C(=O)OC[C@@H]3c3ccc(B(O)O)c(F)c3)c(C3CC3)cc12`, the clearance in [1] was determined as 22 mL/min/kg. The Vd in series [2] was found to be 1.3 L/kg. The compound also had a half-life in series [3] of 1.2 h. In series [4], this compound came in with an AUC of 280 ng·h/mL. Moreover, in [5], the bioavailability turned out to be 8%.

Compound `CNC(=O)c1c(-c2ccc(F)cc2)oc2cc(N(C3CCc4c(B(O)O)cccc43)S(C)(=O)=O)c(C3CC3)cc12` (stereo not given) returned a clearance in series [1] of 69 mL/min/kg. For the same compound, the Vd in [2] stood at 3.5 L/kg. The compound further had a half-life in series [3] of 1.1 h. This compound came in with an AUC in series [4] of 40 ng·h/mL. The same compound had a bioavailability in series [5] of 4%. The same compound had a half-life at 0.5 µM in series [22] of 0.75 h. Moreover, in series [6] (0.5 µM), the t1/2 is less than 0.25 h.

`CNC(=O)c1c(-c2ccc(F)cc2)oc2cc(N(Cc3ccc(B(O)O)cc3C(F)(F)F)S(C)(=O)=O)c(C3CC3)cc12` showed a clearance in series [1] of 3.5 mL/min/kg.
